Laboratory results from ChEMBL document CHEMBL4257579, “Analogs of penfluridol as chemotherapeutic agents with reduced central nervous system activity” (Bioorg Med Chem Lett, 2018).

What was measured:
Mu-type opioid receptor = Mu-type opioid receptor (Homo sapiens, UniProt P35372); test: Displacement of [3H]DAMGO from human MOR expressed in HEK cells by radioligand binding assay; format: cell-based
[1] = test system: Lewis lung carcinoma cell line; test: Cytotoxicity against mouse LLC cells harboring […] assessed as reduction in cell viability after 72 hrs by MTT assay; format: functional, cell-based
Procedure, shortened: (§1)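 Cells exposed to compounds; viability read at 24, 48 and 72 h. Every experiment run in triplicate.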

D(3) dopamine receptor [2] = target: T1, D(3) dopamine receptor (Homo sapiens, UniProt P35462); test: Displacement of [3H]N-methylspiperone from human dopamine D3 receptor expressed in HEK293T cells by radioligand binding assay relative to control; format: cell-based; design: concentration or dose not given beside the values; conditions: concentration not given here
T1 sequence (P35462 whole entry): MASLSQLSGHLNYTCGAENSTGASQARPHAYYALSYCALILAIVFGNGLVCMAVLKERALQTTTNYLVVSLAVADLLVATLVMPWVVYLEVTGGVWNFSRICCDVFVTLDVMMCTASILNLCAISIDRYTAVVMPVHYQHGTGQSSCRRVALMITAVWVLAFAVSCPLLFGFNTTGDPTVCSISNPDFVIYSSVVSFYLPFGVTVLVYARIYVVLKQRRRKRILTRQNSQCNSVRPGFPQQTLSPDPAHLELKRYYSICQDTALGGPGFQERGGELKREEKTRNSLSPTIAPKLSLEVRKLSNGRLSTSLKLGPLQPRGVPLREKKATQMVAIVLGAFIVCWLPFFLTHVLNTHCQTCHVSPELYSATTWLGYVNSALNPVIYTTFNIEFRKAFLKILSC

[3] = target: T2, Kappa-type opioid receptor (Homo sapiens, UniProt P41145); test: Displacement of [3H]U69593 from KOR (unknown origin) expressed in HEK cells by radioligand binding assay; format: cell-based
T2 sequence (P41145 whole entry): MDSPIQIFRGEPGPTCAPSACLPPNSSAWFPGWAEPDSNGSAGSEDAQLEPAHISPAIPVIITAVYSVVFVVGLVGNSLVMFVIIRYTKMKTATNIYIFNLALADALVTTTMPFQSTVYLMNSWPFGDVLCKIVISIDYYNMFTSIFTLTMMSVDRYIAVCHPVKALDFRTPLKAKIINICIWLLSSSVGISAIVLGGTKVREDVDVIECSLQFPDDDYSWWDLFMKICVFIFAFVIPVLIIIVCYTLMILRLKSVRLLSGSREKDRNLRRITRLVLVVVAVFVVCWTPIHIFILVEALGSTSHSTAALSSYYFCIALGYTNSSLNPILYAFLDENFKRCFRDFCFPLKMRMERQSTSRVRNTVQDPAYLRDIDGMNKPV

[4] = target: T3, 5-hydroxytryptamine receptor 2C (Homo sapiens, UniProt P28335); test: Displacement of [3H]Mesulergine from human 5-HT2C receptor expressed in HEK293FlpIN cells by radioligand binding assay; format: cell-based
T3 sequence (P28335 whole entry): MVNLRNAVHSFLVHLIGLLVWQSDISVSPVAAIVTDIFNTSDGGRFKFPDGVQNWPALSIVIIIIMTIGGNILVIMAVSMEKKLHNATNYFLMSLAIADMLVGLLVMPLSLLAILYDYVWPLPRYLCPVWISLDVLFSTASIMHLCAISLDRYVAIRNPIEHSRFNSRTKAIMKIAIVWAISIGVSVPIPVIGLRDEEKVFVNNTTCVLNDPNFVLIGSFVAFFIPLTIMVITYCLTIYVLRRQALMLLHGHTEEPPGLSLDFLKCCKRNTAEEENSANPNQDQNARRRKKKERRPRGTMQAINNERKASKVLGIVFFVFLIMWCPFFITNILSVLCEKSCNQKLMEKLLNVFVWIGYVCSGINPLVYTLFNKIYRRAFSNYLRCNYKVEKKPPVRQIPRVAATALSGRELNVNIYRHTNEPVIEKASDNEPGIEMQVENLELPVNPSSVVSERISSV

D(2) dopamine receptor = D(2) dopamine receptor (Homo sapiens, UniProt P14416); test: Displacement of [3H]N-methylspiperone from human dopamine D2 receptor expressed in stable fibroblast cells by radioligand binding assay; format: cell-based
Sequence of D(2) dopamine receptor (P14416 whole entry): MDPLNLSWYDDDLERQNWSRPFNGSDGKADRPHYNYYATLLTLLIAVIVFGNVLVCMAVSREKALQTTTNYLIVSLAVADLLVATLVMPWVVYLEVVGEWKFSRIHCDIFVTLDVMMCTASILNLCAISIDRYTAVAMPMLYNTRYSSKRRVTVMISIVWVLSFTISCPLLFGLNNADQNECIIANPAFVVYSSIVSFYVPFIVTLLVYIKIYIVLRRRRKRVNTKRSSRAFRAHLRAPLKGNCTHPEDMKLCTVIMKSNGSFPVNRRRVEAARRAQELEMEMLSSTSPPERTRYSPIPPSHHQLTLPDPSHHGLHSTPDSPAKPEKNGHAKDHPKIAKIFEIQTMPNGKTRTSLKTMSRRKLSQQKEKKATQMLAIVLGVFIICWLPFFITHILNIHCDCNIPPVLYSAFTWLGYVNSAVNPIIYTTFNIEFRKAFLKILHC

D(1A) dopamine receptor = D(1A) dopamine receptor (Homo sapiens, UniProt P21728); test: Displacement of [3H]SCH23390 from human dopamine D1 receptor expressed in HEK293T cells by radioligand binding assay; format: cell-based
Sequence of D(1A) dopamine receptor (P21728 whole entry): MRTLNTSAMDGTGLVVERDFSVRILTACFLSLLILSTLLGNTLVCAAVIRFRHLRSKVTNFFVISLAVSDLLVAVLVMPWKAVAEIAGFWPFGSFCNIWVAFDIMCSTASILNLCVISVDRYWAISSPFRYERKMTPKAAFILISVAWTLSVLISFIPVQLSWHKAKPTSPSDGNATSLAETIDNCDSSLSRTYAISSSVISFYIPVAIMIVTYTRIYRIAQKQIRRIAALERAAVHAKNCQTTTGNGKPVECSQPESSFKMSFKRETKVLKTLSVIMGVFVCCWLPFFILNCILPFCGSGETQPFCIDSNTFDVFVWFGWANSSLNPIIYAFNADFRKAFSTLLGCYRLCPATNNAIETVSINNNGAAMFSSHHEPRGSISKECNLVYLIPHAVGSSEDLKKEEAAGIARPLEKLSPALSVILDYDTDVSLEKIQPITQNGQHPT

[5] = target: T4, Sodium-dependent dopamine transporter (Homo sapiens, UniProt Q01959); test: Displacement of [3H]WIN35428 from human DAT expressed in HEK cells by radioligand binding assay relative to control; format: cell-based
T4 sequence (Q01959 whole entry): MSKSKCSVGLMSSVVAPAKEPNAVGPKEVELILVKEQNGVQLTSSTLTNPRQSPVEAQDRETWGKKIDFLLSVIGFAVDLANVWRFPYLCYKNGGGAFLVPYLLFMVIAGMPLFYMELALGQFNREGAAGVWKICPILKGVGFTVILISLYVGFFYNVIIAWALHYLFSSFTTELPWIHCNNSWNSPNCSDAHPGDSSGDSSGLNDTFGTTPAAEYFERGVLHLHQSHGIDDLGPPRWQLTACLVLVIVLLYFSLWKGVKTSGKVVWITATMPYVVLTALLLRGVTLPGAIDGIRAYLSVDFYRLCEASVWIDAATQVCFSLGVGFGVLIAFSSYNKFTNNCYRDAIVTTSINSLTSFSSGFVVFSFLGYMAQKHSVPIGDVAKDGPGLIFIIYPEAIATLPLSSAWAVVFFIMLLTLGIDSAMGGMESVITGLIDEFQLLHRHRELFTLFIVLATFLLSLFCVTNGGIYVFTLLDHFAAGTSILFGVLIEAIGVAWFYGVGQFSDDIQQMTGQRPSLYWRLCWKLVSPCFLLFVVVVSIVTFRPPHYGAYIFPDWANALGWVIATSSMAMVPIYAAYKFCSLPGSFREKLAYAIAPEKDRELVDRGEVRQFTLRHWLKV

[6] = target: 5-hydroxytryptamine receptor 5A (Homo sapiens, UniProt P47898); test: Displacement of [3H]LSD from human 5-HT5A receptor expressed in Flp-In CHO cells by radioligand binding assay relative to control; format: cell-based; design: concentration or dose not given beside the values; conditions: concentration not given here
Sequence of 5-hydroxytryptamine receptor 5A (P47898 whole entry): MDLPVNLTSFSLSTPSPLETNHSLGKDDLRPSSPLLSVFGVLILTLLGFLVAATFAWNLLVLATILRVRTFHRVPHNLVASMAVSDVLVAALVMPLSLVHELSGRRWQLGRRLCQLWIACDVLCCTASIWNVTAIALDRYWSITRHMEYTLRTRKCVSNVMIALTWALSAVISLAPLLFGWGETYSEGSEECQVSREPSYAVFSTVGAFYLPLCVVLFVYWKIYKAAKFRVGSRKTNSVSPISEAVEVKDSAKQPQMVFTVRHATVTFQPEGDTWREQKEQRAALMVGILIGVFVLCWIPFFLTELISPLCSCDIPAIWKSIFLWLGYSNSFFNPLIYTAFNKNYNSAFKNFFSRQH

[7] = target: T5, Delta-type opioid receptor (Homo sapiens, UniProt P41143); test: Displacement of [3H]DADLE from human DOR expressed in HEK cells by radioligand binding assay; format: cell-based
T5 sequence (P41143 whole entry): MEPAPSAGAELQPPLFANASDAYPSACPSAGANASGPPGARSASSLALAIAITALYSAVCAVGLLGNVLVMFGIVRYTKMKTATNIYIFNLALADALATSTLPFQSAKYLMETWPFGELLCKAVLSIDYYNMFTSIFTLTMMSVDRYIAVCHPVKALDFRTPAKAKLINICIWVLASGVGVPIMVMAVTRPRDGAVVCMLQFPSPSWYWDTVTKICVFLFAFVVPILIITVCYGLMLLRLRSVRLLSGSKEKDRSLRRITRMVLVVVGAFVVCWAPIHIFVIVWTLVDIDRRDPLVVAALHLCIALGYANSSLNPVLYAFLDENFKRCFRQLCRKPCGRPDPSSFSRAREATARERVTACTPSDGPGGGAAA

[8] = target: T5, Delta-type opioid receptor; test: Displacement of [3H]DADLE from human DOR expressed in HEK cells by radioligand binding assay relative to control; format: cell-based; design: concentration or dose not given beside the values; conditions: concentration not given here
[9] = target: Sodium-dependent noradrenaline transporter (Homo sapiens, UniProt P23975); test: Displacement of [3H]Nisoxetine from human NET expressed in HEK cells by radioligand binding assay relative to control; format: cell-based
[10] = target: T6, 5-hydroxytryptamine receptor 1A (Homo sapiens) (UniProt P08908); test: Displacement of [3H]-Way100635 from human 5HT1A receptor expressed in stable CHO cell membranes by radioligand binding assay relative to control; design: concentration or dose not given beside the values; conditions: concentration not given here
T6 sequence (whole entry): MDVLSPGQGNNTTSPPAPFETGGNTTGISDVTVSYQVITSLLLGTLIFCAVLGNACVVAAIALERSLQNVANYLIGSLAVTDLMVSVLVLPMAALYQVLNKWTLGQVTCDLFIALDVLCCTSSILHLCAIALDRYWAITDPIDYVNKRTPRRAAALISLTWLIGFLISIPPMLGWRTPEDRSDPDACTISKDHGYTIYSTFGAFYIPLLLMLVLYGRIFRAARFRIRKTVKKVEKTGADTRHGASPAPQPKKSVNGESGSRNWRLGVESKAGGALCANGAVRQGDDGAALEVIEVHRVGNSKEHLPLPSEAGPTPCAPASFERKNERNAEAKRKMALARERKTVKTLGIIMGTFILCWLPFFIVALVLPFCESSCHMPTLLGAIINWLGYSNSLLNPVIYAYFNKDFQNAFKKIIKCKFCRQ

D(1B) dopamine receptor = D(1B) dopamine receptor (Homo sapiens, UniProt P21918); test: Displacement of [3H]SCH23390 from human dopamine D5 receptor expressed in HEK293T cells by radioligand binding assay relative to control; format: cell-based; design: concentration or dose not given beside the values; conditions: concentration not given here
Sequence of D(1B) dopamine receptor (P21918 whole entry): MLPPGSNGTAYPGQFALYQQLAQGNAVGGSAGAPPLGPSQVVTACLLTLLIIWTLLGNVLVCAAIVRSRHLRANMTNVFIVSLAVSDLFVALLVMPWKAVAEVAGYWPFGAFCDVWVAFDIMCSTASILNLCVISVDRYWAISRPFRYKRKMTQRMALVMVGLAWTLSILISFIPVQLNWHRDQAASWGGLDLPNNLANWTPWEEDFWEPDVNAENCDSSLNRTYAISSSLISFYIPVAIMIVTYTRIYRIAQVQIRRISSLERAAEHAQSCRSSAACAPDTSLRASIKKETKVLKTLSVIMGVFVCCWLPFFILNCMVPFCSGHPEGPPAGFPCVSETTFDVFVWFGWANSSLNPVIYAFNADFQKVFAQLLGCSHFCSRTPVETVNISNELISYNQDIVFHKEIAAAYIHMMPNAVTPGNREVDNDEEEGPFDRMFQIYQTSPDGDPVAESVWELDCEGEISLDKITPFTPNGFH

NIH3T3 [11] = test: Cytotoxicity against mouse NIH/3T3 cells assessed as reduction in cell viability after 48 hrs by MTT assay; format: cell-based; conditions: NIH3T3, 48 h; procedure, shortened: as §1
NIH3T3 [12] = test: Cytotoxicity against mouse NIH/3T3 cells assessed as reduction in cell viability after 72 hrs by MTT assay; format: cell-based; conditions: NIH3T3, 72 h; procedure, shortened: as §1
[13] = target: T4, Sodium-dependent dopamine transporter; test: Displacement of [3H]WIN35428 from human DAT expressed in HEK cells by radioligand binding assay; format: cell-based
D(4) dopamine receptor = target: T7, D(4) dopamine receptor (Homo sapiens, UniProt P21917); test: Displacement of [3H]N-methylspiperone from human dopamine D4 receptor by radioligand binding assay
T7 sequence (P21917 whole entry): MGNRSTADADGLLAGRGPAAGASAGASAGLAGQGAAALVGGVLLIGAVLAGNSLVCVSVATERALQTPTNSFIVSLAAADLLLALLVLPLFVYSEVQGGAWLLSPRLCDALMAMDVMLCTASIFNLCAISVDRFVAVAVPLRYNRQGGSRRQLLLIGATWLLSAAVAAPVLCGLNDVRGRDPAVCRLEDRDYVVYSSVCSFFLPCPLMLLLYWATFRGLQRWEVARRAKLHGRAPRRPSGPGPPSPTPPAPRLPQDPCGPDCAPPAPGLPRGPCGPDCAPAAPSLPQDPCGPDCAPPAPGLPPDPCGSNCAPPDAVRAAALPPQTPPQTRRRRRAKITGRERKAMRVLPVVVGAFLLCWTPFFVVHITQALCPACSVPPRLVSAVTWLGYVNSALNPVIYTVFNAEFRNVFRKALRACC

D(3) dopamine receptor [14] = target: T1, D(3) dopamine receptor; test: Displacement of [3H]N-methylspiperone from human dopamine D3 receptor expressed in HEK293T cells by radioligand binding assay; format: cell-based
[15] = target: T2, Kappa-type opioid receptor; test: Displacement of [3H]U69593 from KOR (unknown origin) expressed in HEK cells by radioligand binding assay relative to control; format: cell-based; design: concentration or dose not given beside the values; conditions: concentration not given here
NIH3T3 [16] = test: Cytotoxicity against mouse NIH/3T3 cells assessed as reduction in cell viability after 24 hrs by MTT assay; format: cell-based; conditions: NIH3T3, 24 h; procedure, shortened: as §1
[17] = target: 5-hydroxytryptamine receptor 2B (Homo sapiens, UniProt P41595); test: Displacement of [3H]LSD from human 5-HT2B receptor expressed in HEK cells by radioligand binding assay relative to control; format: cell-based; design: concentration or dose not given beside the values; conditions: concentration not given here
Sequence of 5-hydroxytryptamine receptor 2B (P41595 whole entry): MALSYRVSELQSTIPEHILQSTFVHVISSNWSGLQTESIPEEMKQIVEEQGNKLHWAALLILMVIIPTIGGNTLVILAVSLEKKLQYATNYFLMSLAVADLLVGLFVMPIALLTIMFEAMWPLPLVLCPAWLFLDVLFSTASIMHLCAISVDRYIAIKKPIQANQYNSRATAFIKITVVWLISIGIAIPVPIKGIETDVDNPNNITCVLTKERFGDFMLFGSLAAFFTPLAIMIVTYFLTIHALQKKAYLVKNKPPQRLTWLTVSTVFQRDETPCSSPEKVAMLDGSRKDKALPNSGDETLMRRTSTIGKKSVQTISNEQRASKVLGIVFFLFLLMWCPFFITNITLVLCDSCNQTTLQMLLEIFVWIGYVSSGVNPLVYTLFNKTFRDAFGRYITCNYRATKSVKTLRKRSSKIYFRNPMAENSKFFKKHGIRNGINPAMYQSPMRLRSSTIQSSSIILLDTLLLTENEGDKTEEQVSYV

Histamine H2 receptor = Histamine H2 receptor (Homo sapiens, UniProt P25021); test: Displacement of [3H]Cimetidine from human H2 receptor expressed in HEK cells by radioligand binding assay relative to control; format: cell-based; design: concentration or dose not given beside the values; conditions: concentration not given here
Sequence of Histamine H2 receptor (P25021 whole entry): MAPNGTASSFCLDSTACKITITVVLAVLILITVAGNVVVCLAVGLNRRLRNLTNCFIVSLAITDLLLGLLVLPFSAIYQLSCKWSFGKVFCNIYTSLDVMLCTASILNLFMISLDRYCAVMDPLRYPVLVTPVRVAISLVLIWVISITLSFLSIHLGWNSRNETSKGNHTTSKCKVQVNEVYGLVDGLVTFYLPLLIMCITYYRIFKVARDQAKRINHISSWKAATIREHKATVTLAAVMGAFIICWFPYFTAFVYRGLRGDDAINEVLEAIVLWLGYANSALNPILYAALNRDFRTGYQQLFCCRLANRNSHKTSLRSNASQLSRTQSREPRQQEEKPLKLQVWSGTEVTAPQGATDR

Sequence of Mu-type opioid receptor (P35372 whole entry): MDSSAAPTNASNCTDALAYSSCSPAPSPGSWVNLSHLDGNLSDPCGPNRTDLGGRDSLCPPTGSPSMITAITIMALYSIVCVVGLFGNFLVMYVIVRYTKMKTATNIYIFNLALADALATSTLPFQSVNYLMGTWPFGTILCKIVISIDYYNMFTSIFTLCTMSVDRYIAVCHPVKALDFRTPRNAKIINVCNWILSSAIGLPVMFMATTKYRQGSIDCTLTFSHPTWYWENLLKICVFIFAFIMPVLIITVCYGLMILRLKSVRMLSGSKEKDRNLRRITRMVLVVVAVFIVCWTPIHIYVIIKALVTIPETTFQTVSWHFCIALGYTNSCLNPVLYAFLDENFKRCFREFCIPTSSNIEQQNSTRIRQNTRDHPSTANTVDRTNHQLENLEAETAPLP

Row | SMILES | Ki (Mu-type opioid receptor) | IC50 [1] | inhibition (D(3) dopamine receptor [2]) | Ki [3] | Ki [4] | Ki (D(2) dopamine receptor) | Ki (D(1A) dopamine receptor) | inhibition (INH) [5] | inhibition [6] | Ki ([7]; read-out: Ki) | inhibition [8] | inhibition (INH) [9] | inhibition [10] | IC50 (NIH3T3 [11]) | IC50 (NIH3T3 [12]) | Ki (D(4) dopamine receptor) | Ki (D(3) dopamine receptor [14]) | inhibition [15] | IC50 (NIH3T3 [16]) | inhibition [17] | other results
1 | COc1ccc(N(CCCCN2CCC(O)(c3ccc(Cl)c(C(F)(F)F)c3)CC2)c2ccc(OC)cc2)cc1 | 8250 nM | 2700 to 6100 nM | 65.1% | 10000 nM | 740 nM | 417 nM | 10000 nM | 91.3% | 50% | 10000 nM | 77.6% | 86.4% | 57.3% | 11000 nM | 11200 nM | 459 nM | 437 nM | 65.8% | 8700 nM | 77.5% | inhibition (D(1B) dopamine receptor): 83.5%; Ki [13]: 622 nM
2 | OC1(c2ccc(Cl)c(C(F)(F)F)c2)CCN(CCCCN(c2ccc(F)cc2)c2ccc(F)cc2)CC1 | 10000 nM | 8200 nM | 82.5% | 10000 nM | 1130 nM | 550 nM | 10000 nM | 86.6% | 50% | 10000 nM | 68.9% | 88.2% | 82.2% | 11600 nM | 6400 nM | 10000 nM | 782 nM | 70.3% | 12100 nM | 82.4% | inhibition (D(1B) dopamine receptor): 84.6%; Ki [13]: 10000 nM
3 | OC1(c2ccc(Cl)c(C(F)(F)F)c2)CCN(CCCC(c2ccc(F)cc2)c2ccc(F)cc2)CC1 [PENFLURIDOL] | 867 nM | 4300 nM | 98.2% |  | 881 nM | 159 nM | 147 nM | 89.1% | 95% | 1710 nM | 89.1% | 86.2% | 100% | 6090 nM | 6010 nM |  | 136 nM | 94.6% | 6030 nM | 97.3% | inhibition (D(1B) dopamine receptor): 82.9%; Ki [13]: 1710 nM; inhibition (Histamine H2 receptor): 98.4%
4 | OC1(c2ccc(Cl)c(C(F)(F)F)c2)CCN(CCCCCc2ccc(F)cc2)CC1 | 536 nM | 8200 to 9800 nM | 77.8% | 1700 nM | 2550 nM | 460 nM |  |  | 16.4% |  |  |  | 77.2% | 11800 nM | 9800 nM | 132 nM |  | 78.3% | 13200 nM |  | Ki [7]: Not Active; inhibition (Histamine H2 receptor): 69.2%
5 | OC1(c2ccc(Cl)c(C(F)(F)F)c2)CCN(CCCC(c2ccccc2)c2ccccc2)CC1 | 70 nM | 9200 nM | 97.4% | 1330 nM | 2130 nM | 38 nM | 135 nM | 87.5% |  | 1530 nM | 82.7% | 90.6% | 97.2% | 12000 nM | 9800 nM | 58 nM | 62 nM | 98% | 12200 nM | 92.5% | inhibition (D(1B) dopamine receptor): 89.4%; Ki [13]: 121 nM; inhibition (Histamine H2 receptor): 89.5%
6 | OC1(c2ccc(Cl)c(C(F)(F)F)c2)CCN(CCCCC(c2ccc(F)cc2)c2ccc(F)cc2)CC1 | 356 nM | 4200 nM | 95.7% | 2670 nM | 1710 nM | 194 nM | 798 nM | 91.6% | 75.8% | 1410 nM | 84.5% | 98.3% | 85% | 5300 nM | 4100 nM | 385 nM | 209 nM | 96% | 6500 nM | 93.3% | inhibition (D(1B) dopamine receptor): 88.2%; Ki [13]: 529 nM; inhibition (Histamine H2 receptor): 94%
7 | OC1(c2ccc(Cl)c(C(F)(F)F)c2)CCN(CCCC=C(c2ccc(F)cc2)c2ccc(F)cc2)CC1 | 328 nM | 11200 nM | 87.1% | 1020 nM | 1600 nM | 317 nM |  |  | 21.4% |  | 74.1% |  | 71.2% | 14800 nM | 7100 nM | 1640 nM | 552 nM | 80.9% | 37200 nM | 91.8% | inhibition (Histamine H2 receptor): 82.6%
8 | OC1(c2ccc(Cl)c(C(F)(F)F)c2)CCN(CCCN(c2ccc(F)cc2)c2ccc(F)cc2)CC1 | 902 nM | 4100 nM | 94.4% | 667 nM | 402 nM | 148 nM | 300 nM | 83.4% | 67.7% | 1560 nM | 65.9% | 97.4% | 94.2% | 5600 nM | 4000 nM | 25 nM | 474 nM | 69.8% | 6800 nM | 95.5% | inhibition (D(1B) dopamine receptor): 100%; Ki [13]: 1190 nM; inhibition (Histamine H2 receptor): 98.3%
